Source: ChEMBL document CHEMBL1687913, “Structure-activity relationship, conformational and biological studies of temporin L analogues” (J Med Chem, 2011)
Values after ≈ are worked out from the molar mass of the structure shown. Where a SMILES comes first, the peptide text is derived from it.

Key:
[1] = Toxicity in human erythrocytes assessed as hemolysis at 6 uM after 40 mins; type: cell-based, Erythrocyte; conditions: read-out: Activity
How it was run: (§1)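 Human red blood cells suspended in 0.9% (w/v) NaCl and incubated 40 min at 37 °C with gentle mixing with serial 2-fold peptide dilutions (peptide predissolved in 20% ethanol). Spun 5 min at 900g; supernatant read at 415 nm. Cells lysed in distilled water set the 100% lysis reference.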

Acinetobacter baumannii = assay: Antibacterial activity against Acinetobacter baumannii ATCC 19606 after 18 to 20 hrs by microbroth dilution method; type: functional
How it was run: (§2)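 CLSI microbroth dilution, adapted. Mid-log bacteria, 2 × 10^6 CFU/mL in Mueller-Hinton broth, mixed 1:1 with MH broth holding peptide in serial 2-fold dilutions in 20% ethanol (0.75-48 μM). Incubated 18-20 h at 37 °C; growth read as A600. MIC is the lowest concentration giving 100% growth inhibition.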

[2] = Toxicity in human erythrocytes assessed as hemolysis at 24 uM after 40 mins; type: cell-based, Erythrocyte; conditions: read-out: Activity; how it was run: as §1
Escherichia coli [3] = assay: Antibacterial activity against Escherichia coli ATCC 25922 after 18 to 20 hrs by microbroth dilution method; type: functional; how it was run: as §2
Saccharomyces cerevisiae = assay: Antifungal activity against Saccharomyces cerevisiae after 18 to 20 hrs by microbroth dilution method; type: functional
How it was run: (§3)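 Yeasts tested by adapted CLSI microbroth dilution in Winge medium. Peptide given in serial 2-fold dilutions (0.75-48 μM, made in 20% ethanol). Incubation 18-20 h at 30 °C, read at A600. MIC taken as the concentration giving complete (100%) growth inhibition.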

Streptococcus pyogenes = assay: Antibacterial activity against Streptococcus pyogenes ATCC 21547 after 18 to 20 hrs by microbroth dilution method; type: functional; how it was run: as §2
Staphylococcus aureus [4] = assay: Antibacterial activity against Staphylococcus aureus Cowan I after 18 to 20 hrs by microbroth dilution method; type: functional; how it was run: as §2
Candida albicans = assay: Antifungal activity against Candida albicans ATCC 10231 after 18 to 20 hrs by microbroth dilution method; type: functional; how it was run: as §3
Acinetobacter junii = assay: Antibacterial activity against […] Acinetobacter junii RT-4 after 18 to 20 hrs by microbroth dilution method; type: functional; how it was run: as §2
Priestia megaterium = assay: Antibacterial activity against Bacillus megaterium Bm11 after 18 to 20 hrs by microbroth dilution method; type: functional; how it was run: as §2
Enterococcus faecalis = assay: Antibacterial activity against Enterococcus faecalis ATCC 29212 after 18 to 20 hrs by microbroth dilution method; type: functional; how it was run: as §2
[5] = system: Yersinia pseudotuberculosis; assay: Antibacterial activity against Yersinia pseudotuberculosis YPIII after 18 to 20 hrs by microbroth dilution method; type: functional
How it was run: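 Broth microdilution adapted from CLSI. Mid-log bacteria at 2 × 10^6 CFU/mL in Mueller-Hinton broth were mixed 1:1 with MH broth containing peptide in serial 2-fold dilutions (peptide in 20% ethanol), 0.75-48 μM. Plates were incubated 18-20 h at 37 °C and growth was read as A600. MIC is the concentration giving 100% growth inhibition.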

[6] = Toxicity in human erythrocytes assessed as hemolysis at 12 uM after 40 mins; type: cell-based, Erythrocyte; conditions: read-out: Activity; how it was run: as §1
Staphylococcus capitis = assay: Antibacterial activity against Staphylococcus capitis after 18 to 20 hrs by microbroth dilution method; type: functional; how it was run: as §2
[7] = Toxicity in human erythrocytes assessed as hemolysis at 3 uM after 40 mins; type: cell-based, Erythrocyte; conditions: read-out: Activity; how it was run: as §1
[8] = system: Staphylococcus epidermidis; assay: Antibacterial activity against Staphylococcus epidermidis ATCC 12228 after 18 to 20 hrs by microbroth dilution method; type: functional; how it was run: as §2
[9] = system: Schizosaccharomyces pombe; assay: Antifungal activity against Schizosaccharomyces pombe after 18 to 20 hrs by microbroth dilution method; type: functional; how it was run: as §3
Pseudomonas aeruginosa [10] = assay: Antibacterial activity against Pseudomonas aeruginosa ATCC 15692 after 18 to 20 hrs by microbroth dilution method; type: functional; how it was run: as §2
Pseudomonas aeruginosa [11] = assay: Antibacterial activity against Pseudomonas aeruginosa ATCC 27853 after 18 to 20 hrs by microbroth dilution method; type: functional; how it was run: as §2
[12] = Toxicity in human erythrocytes assessed as hemolysis at 1.5 uM after 40 mins; type: cell-based, Erythrocyte; conditions: read-out: Activity; how it was run: as §1
Escherichia coli [13] = assay: Antibacterial activity against Escherichia coli D21 after 18 to 20 hrs by microbroth dilution method; type: functional; how it was run: as §2
Staphylococcus aureus [14] = assay: Antibacterial activity against Staphylococcus aureus ATCC 25923 after 18 to 20 hrs by microbroth dilution method; type: functional; how it was run: as §2
Pseudomonas syringae = assay: Antibacterial activity against Pseudomonas syringae pv tobaci after 18 to 20 hrs by microbroth dilution method; type: functional; how it was run: as §2

SMILES: CC[C@H](C)[C@H](NC(=O)[C@H](CCCNC(=N)N)NC(=O)CNC(=O)[C@H](CC(C)C)NC(=O)[C@H](Cc1ccccc1)NC(=O)[C@H](CCCCN)NC(=O)[C@H](CO)NC(=O)[C@H](Cc1ccccc1)NC(=O)[C@H](Cc1c[nH]c2ccccc12)NC(=O)[C@H](CCCNC(=N)N)NC(=O)[C@@H](NC(=O)[C@@H](N)Cc1ccccc1)C(C)C)C(=O)N[C@@H](CC(C)C)C(N)=O (H-FVRWFSKFLGRIL-NH2)
- hemolysis at 40 min, 6 µM [1]: 52%
- MIC (Acinetobacter baumannii): 6 µM (≈ 10 µg/mL)
- hemolysis at 40 min, 24 µM [2]: 100%
- MIC (Escherichia coli [3]): 24 µM (≈ 40 µg/mL)
- MIC (Saccharomyces cerevisiae): 24 µM (≈ 40 µg/mL)
- MIC (Streptococcus pyogenes): 3 µM (≈ 5 µg/mL)
- MIC (Staphylococcus aureus [4]): 6 µM (≈ 10 µg/mL)
- MIC (Candida albicans): 12 µM (≈ 20 µg/mL)
- MIC (Acinetobacter junii): 3 µM (≈ 5 µg/mL)
- MIC (Priestia megaterium): 3 µM (≈ 5 µg/mL)
- MIC (Enterococcus faecalis): 12 µM (≈ 20 µg/mL)
- MIC [5]: 3 µM (≈ 5 µg/mL)
- hemolysis at 40 min, 12 µM [6]: 100%
- MIC (Staphylococcus capitis): 3 µM (≈ 5 µg/mL)
- hemolysis at 40 min, 3 µM [7]: 20%
- MIC [8]: 3 µM (≈ 5 µg/mL)
- MIC [9]: 12 µM (≈ 20 µg/mL)
- MIC (Pseudomonas aeruginosa [10]): 12 µM (≈ 20 µg/mL)
- MIC (Pseudomonas aeruginosa [11]): 24 µM (≈ 40 µg/mL)
- hemolysis at 40 min, 1.5 µM [12]: 7%
- MIC (Escherichia coli [13]): 12 µM (≈ 20 µg/mL)
- MIC (Staphylococcus aureus [14]): 6 µM (≈ 10 µg/mL)
- MIC (Pseudomonas syringae): 6 µM (≈ 10 µg/mL)

SMILES: CC[C@@H](C)[C@@H](NC(=O)[C@@H](CCCNC(=N)N)NC(=O)CNC(=O)[C@@H](CC(C)C)NC(=O)[C@@H](Cc1ccccc1)NC(=O)[C@@H](CCCCN)NC(=O)[C@@H](CO)NC(=O)[C@@H](Cc1ccccc1)NC(=O)[C@@H](Cc1c[nH]c2ccccc12)NC(=O)[C@@H](CCC(N)=O)NC(=O)[C@H](NC(=O)[C@H](N)Cc1ccccc1)C(C)C)C(=O)N[C@H](CC(C)C)C(N)=O [listing 1 of 2 here]
- MIC (Acinetobacter baumannii): 6 µM (≈ 9.84 µg/mL)
- MIC (Escherichia coli [3]): 12 µM (≈ 19.7 µg/mL)
- MIC (Saccharomyces cerevisiae): 6 µM (≈ 9.84 µg/mL)
- MIC (Streptococcus pyogenes): 6 µM (≈ 9.84 µg/mL)
- MIC (Staphylococcus aureus [4]): 3 µM (≈ 4.92 µg/mL)
- MIC (Candida albicans): 6 µM (≈ 9.84 µg/mL)
- MIC (Acinetobacter junii): 6 µM (≈ 9.84 µg/mL)
- MIC (Priestia megaterium): 1.5 µM (≈ 2.46 µg/mL)
- MIC (Enterococcus faecalis): 3 µM (≈ 4.92 µg/mL)
- MIC [5]: 3 µM (≈ 4.92 µg/mL)
- MIC (Staphylococcus capitis): 3 µM (≈ 4.92 µg/mL)
- MIC [8]: 3 µM (≈ 4.92 µg/mL)
- MIC [9]: 6 µM (≈ 9.84 µg/mL)
- MIC (Pseudomonas aeruginosa [10]): 48 µM (≈ 78.7 µg/mL)
- MIC (Pseudomonas aeruginosa [11]): > 48 µM
- MIC (Escherichia coli [13]): 12 µM (≈ 19.7 µg/mL)
- MIC (Staphylococcus aureus [14]): 3 µM (≈ 4.92 µg/mL)
- MIC (Pseudomonas syringae): 6 µM (≈ 9.84 µg/mL)

SMILES: CC[C@@H](C)[C@@H](NC(=O)[C@H](N)CC(C)C)C(=O)N[C@H](CCCNC(=N)N)C(=O)NCC(=O)N[C@H](CC(C)C)C(=O)N[C@H](Cc1ccccc1)C(=O)N[C@H](CCCCN)C(=O)N[C@H](CO)C(=O)N[C@H](Cc1ccccc1)C(=O)N[C@H](Cc1c[nH]c2ccccc12)C(=O)N[C@H](CCC(N)=O)C(=O)N[C@@H](C(=O)N[C@H](Cc1ccccc1)C(N)=O)C(C)C
- hemolysis at 40 min, 6 µM [1]: 15%
- hemolysis at 40 min, 24 µM [2]: 81%
- hemolysis at 40 min, 12 µM [6]: 49%
- hemolysis at 40 min, 3 µM [7]: 6%
- hemolysis at 40 min, 1.5 µM [12]: 1%

SMILES: CC[C@H](C)[C@H](NC(=O)[C@H](CCCNC(=N)N)NC(=O)[C@H](CC(C)C)NC(=O)[C@H](CC(C)C)NC(=O)[C@H](Cc1ccccc1)NC(=O)[C@H](CCCCN)NC(=O)[C@H](CO)NC(=O)[C@H](Cc1ccccc1)NC(=O)[C@H](Cc1c[nH]c2ccccc12)NC(=O)[C@H](CCC(N)=O)NC(=O)[C@@H](NC(=O)[C@@H](N)Cc1ccccc1)C(C)C)C(=O)N[C@@H](CC(C)C)C(N)=O (H-FVQWFSKFLLRIL-NH2)
- hemolysis at 40 min, 6 µM [1]: 80%
- MIC (Acinetobacter baumannii): 48 µM (≈ 81.4 µg/mL)
- hemolysis at 40 min, 24 µM [2]: 83%
- MIC (Escherichia coli [3]): > 48 µM
- MIC (Streptococcus pyogenes): 6 µM (≈ 10.2 µg/mL)
- MIC (Staphylococcus aureus [4]): 48 µM (≈ 81.4 µg/mL)
- MIC (Candida albicans): > 48 µM
- MIC (Acinetobacter junii): > 48 µM
- MIC (Priestia megaterium): 48 µM (≈ 81.4 µg/mL)
- MIC (Enterococcus faecalis): 48 µM (≈ 81.4 µg/mL)
- MIC [5]: 6 µM (≈ 10.2 µg/mL)
- hemolysis at 40 min, 12 µM [6]: 80%
- MIC (Staphylococcus capitis): > 48 µM
- hemolysis at 40 min, 3 µM [7]: 78%
- MIC [8]: 3 µM (≈ 5.09 µg/mL)
- MIC [9]: 6 µM (≈ 10.2 µg/mL)
- MIC (Pseudomonas aeruginosa [10]): > 48 µM
- MIC (Pseudomonas aeruginosa [11]): > 48 µM
- hemolysis at 40 min, 1.5 µM [12]: 69%
- MIC (Escherichia coli [13]): 48 µM (≈ 81.4 µg/mL)
- MIC (Staphylococcus aureus [14]): 48 µM (≈ 81.4 µg/mL)
- MIC (Pseudomonas syringae): > 48 µM

SMILES: CC[C@@H](C)[C@@H](NC(=O)[C@@H](CCCNC(=N)N)NC(=O)CNC(=O)[C@@H](CC(C)C)NC(=O)[C@@H](Cc1ccccc1)NC(=O)[C@@H](CCCCN)NC(=O)[C@@H](CO)NC(=O)[C@@H](Cc1ccccc1)NC(=O)[C@@H](Cc1c[nH]c2ccccc12)NC(=O)[C@@H](CCC(N)=O)NC(=O)[C@H](NC(=O)[C@H](N)Cc1ccccc1)C(C)C)C(=O)N[C@H](CC(C)C)C(N)=O [listing 2 of 2 here]
- hemolysis at 40 min, 6 µM [1]: 46%
- hemolysis at 40 min, 24 µM [2]: 90%
- hemolysis at 40 min, 12 µM [6]: 88%
- hemolysis at 40 min, 3 µM [7]: 13%
- hemolysis at 40 min, 1.5 µM [12]: 5%
